{"source": "ChEMBL document CHEMBL4052828", "about": "“Discovery of 4-((7H-Pyrrolo[2,3-d]pyrimidin-4-yl)amino)-N-(4-((4-methylpiperazin-1-yl)methyl)phenyl)-1H-pyrazole-3-carboxamide (FN-1501), an FLT3- and CDK-Kinase Inhibitor with Potentially High Efficiency against Acute Myelocytic Leukemia” (J Med Chem, 2018)", "key": {"[1]": {"system": "MV4-11", "experiment": "Induction of apoptosis in human MV4-11 cells assessed as early apoptotic cells at 0.5 uM after 24 hrs by annexin V-FITC/propidium iodide staining-based flow cytometric method (reference value: 3.54%)", "assay_type": "functional"}, "[2]": {"experiment": "Terminal half life in dog liver microsomes by LC-MS/MS analysis", "assay_type": "ADME, Canis lupus familiaris, microsome", "settings": "read-out: beta t1/2 (converted)", "how_it_was_run": "(§1)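 Metabolic stability measured by incubating compound in human, rat, mouse, dog and monkey liver microsomes. Terminal t1/2 determined.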"}, "[3]": {"molecular_target": "CDK2/Cyclin A1 (Homo sapiens, UniProt P24941)", "experiment": "Inhibition of human CDK2/Cyclin A1 using histone H1 as substrate preincubated for 20 mins followed by [gamma-33P]-ATP addition measure after 120 mins by filter binding method", "assay_type": "protein-complex assay", "how_it_was_run": "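Compound preincubated with kinase 20 min at room temperature. Filter-binding read-out, curve-fitted IC50; mean ± SD of three independent experiments.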"}, "[4]": {"system": "Lymphocyte", "experiment": "Cytotoxicity against human lymphocytes assessed as decrease in cell viability after 72 hrs by MTT assay", "assay_type": "cell-based"}, "[5]": {"molecular_target": "Cyclin-dependent kinase 4/cyclin D1 (Homo sapiens, UniProt P11802)", "sequence (P11802 whole entry)": "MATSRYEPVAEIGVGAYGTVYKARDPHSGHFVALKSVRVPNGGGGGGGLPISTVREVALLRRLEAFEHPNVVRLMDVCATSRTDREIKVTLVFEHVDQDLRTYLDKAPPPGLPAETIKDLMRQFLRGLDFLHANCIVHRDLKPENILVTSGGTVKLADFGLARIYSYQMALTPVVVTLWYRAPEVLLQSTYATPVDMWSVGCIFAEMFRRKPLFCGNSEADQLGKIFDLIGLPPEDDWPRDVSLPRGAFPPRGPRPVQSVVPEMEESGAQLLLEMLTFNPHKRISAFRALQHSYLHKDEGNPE", "sequence (P24385 whole entry, further chain)": "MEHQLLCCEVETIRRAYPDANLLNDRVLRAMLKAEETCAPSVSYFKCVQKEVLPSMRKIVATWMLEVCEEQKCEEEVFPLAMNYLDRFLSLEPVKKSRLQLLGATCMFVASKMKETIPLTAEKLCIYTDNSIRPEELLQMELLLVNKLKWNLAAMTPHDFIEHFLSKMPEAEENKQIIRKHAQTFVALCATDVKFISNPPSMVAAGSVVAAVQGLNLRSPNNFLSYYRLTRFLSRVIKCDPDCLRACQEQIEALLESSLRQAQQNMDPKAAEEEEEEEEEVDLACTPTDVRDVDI", "experiment": "Inhibition of human CDK4/Cyclin D1 using RB protein as substrate preincubated for 20 mins followed by [gamma-33P]-ATP addition measure after 120 mins by filter binding method", "assay_type": "protein-complex assay", "how_it_was_run": "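Compound preincubated with kinase 20 min at room temperature. Reaction started with 10 μM [γ-33P]ATP and run 120 min at 25°C. Filter-binding read-out, curve-fitted IC50; mean ± SD of three independent experiments.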"}, "[6]": {"system": "NCI-H82", "experiment": "Growth inhibition of human NCI-H82 cells after 72 hrs by CellTiter-Glo assay", "assay_type": "functional", "settings": "NCI-H82, 72 h"}, "[7]": {"experiment": "Terminal half life in cynomolgus monkey liver microsomes by LC-MS/MS analysis", "assay_type": "ADME, Macaca fascicularis, microsome", "settings": "read-out: beta t1/2 (converted)", "how_it_was_run": "as §1"}, "[8]": {"system": "MV4-11", "experiment": "Induction of apoptosis in human MV4-11 cells assessed as early apoptotic cells at 0.2 uM after 24 hrs by annexin V-FITC/propidium iodide staining-based flow cytometric method (reference value: 3.54%)", "assay_type": "functional"}, "[9]": {"system": "MV4-11", "experiment": "Antitumor activity against human MV4-11 cells xenografted in nu/nu mouse assessed as tumor regression at 30 mg/kg, iv qd measured on day 21 relative to vehicle-treated control", "assay_type": "functional"}, "[10]": {"species_on_record": "Homo sapiens", "experiment": "Inhibition of CDK in human MV4-11 cells assessed as decrease in Rb phosphorylation at Ser807/811 after 24 hrs by Western blot analysis", "assay_type": "cell-based", "how_it_was_run": "(§2)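 MV4-11 cells treated with increasing concentrations of compound for 24 h. Lysates immunoblotted for phosphorylated FLT3, STAT5, ERK, AKT and Rb.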"}, "[11]": {"system": "Mus musculus", "experiment": "Toxicity in nu/nu mouse xenografted with human MV4-11 cells assessed as body weight loss at 15 to 40 mg/kg, iv qd administered for 21 days measuring during compound dosing", "assay_type": "organism-based", "settings": "in vivo, 504 h", "how_it_was_run": "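Female nu/nu mice carried established MV4-11 xenografts. Once tumors reached 200 mm3, mice were grouped and given compound or vehicle by intravenous injection once daily at 15, 30 or 40 mg/kg/d for 21 days. A Cytarabine arm received 50 mg/kg/d iv. Body weight was tracked during dosing and expressed relative to initial weight set as 100%.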"}, "[12]": {"system": "MV4-11", "experiment": "Induction of apoptosis in human MV4-11 cells assessed as late apoptotic cells at 2 uM after 24 hrs by annexin V-FITC/propidium iodide staining-based flow cytometric method (reference value: 2.54%)", "assay_type": "functional"}, "[13]": {"system": "MV4-11", "experiment": "Induction of apoptosis in human MV4-11 cells assessed as early apoptotic cells at 1 uM after 24 hrs by annexin V-FITC/propidium iodide staining-based flow cytometric method (reference value: 3.54%)", "assay_type": "functional"}, "[14]": {"system": "RS4-11", "experiment": "Growth inhibition of human RS4:11 cells after 72 hrs by CellTiter-Glo assay", "assay_type": "functional", "settings": "RS4-11, 72 h"}, "[15]": {"system": "MV4-11", "experiment": "Growth inhibition of human MV4-11 cells after 72 hrs by CellTiter-Glo assay", "assay_type": "functional, cell-based", "settings": "MV4-11, 72 h", "how_it_was_run": "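MV4-11 cells grown in IMDM with 10% FBS, 2% L-glutamine and 1% pen/strep at 37 °C, 5% CO2. Seeded at 10000 cells/well and exposed to compound at various concentrations for 72 h. Viability read by CellTiter-Glo luminescence.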"}, "[16]": {"molecular_target": "Receptor-type tyrosine-protein kinase FLT3 (Homo sapiens) (UniProt P36888)", "sequence (P36888 whole entry)": "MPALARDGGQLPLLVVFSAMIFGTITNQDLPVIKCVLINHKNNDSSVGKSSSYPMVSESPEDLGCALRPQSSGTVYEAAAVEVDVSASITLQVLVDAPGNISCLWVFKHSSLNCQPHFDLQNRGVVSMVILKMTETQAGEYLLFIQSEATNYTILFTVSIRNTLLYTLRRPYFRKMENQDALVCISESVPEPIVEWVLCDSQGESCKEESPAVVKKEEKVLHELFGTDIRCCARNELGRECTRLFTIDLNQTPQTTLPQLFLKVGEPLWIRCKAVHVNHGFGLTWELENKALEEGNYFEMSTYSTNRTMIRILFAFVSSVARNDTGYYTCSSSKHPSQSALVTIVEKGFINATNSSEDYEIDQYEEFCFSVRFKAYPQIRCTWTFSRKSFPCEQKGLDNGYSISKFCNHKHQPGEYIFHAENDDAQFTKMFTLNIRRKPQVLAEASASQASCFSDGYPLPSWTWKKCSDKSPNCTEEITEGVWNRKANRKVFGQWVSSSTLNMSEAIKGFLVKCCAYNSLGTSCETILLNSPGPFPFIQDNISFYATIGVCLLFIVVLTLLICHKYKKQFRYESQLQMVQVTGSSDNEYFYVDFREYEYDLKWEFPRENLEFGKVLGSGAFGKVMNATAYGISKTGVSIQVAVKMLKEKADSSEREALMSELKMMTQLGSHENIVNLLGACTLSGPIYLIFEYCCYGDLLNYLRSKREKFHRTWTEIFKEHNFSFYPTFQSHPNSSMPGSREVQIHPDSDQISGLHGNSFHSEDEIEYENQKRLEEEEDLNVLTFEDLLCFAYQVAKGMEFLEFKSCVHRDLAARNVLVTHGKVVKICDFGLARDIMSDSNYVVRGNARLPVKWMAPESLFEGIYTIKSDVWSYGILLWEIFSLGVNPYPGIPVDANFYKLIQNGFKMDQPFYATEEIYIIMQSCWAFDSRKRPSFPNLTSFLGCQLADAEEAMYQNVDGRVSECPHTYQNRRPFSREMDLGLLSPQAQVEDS", "experiment": "Inhibition of FLT3 phosphorylation in human MV4-11 cells assessed as decrease in ERK phosphorylation at 0.02 to 1 uM after 24 hrs by Western blot analysis", "assay_type": "cell-based", "how_it_was_run": "as §2"}, "[17]": {"molecular_target": "Receptor-type tyrosine-protein kinase FLT3 (Homo sapiens) (UniProt P36888)", "experiment": "Inhibition of FLT3 phosphorylation in human MV4-11 cells at 0.02 to 1 uM after 24 hrs by Western blot analysis", "assay_type": "cell-based", "how_it_was_run": "as §2"}, "[18]": {"system": "MV4-11", "experiment": "Induction of apoptosis in human MV4-11 cells assessed as late apoptotic cells at 0.2 uM after 24 hrs by annexin V-FITC/propidium iodide staining-based flow cytometric method (reference value: 2.54%)", "assay_type": "functional"}, "[19]": {"experiment": "Intrinsic clearance in cynomolgus monkey liver microsomes by LC-MS/MS analysis", "assay_type": "ADME, Macaca fascicularis, microsome", "settings": "read-out: CLH"}}, "note": "Activity calls are given as the source filed them. The calls are words filed in the database; no cut-off is given here.", "data": [{"smiles": "CN1CCN(Cc2ccc(NC(=O)c3n[nH]cc3Nc3ncnc4[nH]ccc34)cc2)CC1", "values": [{"measurement": "Activity", "setting": "[1]", "value": 28.54, "unit": "%"}, {"measurement": "half-life", "setting": "[2]", "value": 15.4, "unit": "min"}, {"measurement": "IC50", "setting": "[3]", "value": 2.47, "unit": "nM"}, {"measurement": "IC50", "setting": "[4]", "value": 492, "unit": "nM"}, {"measurement": "IC50", "setting": "[5]", "value": 0.85, "unit": "nM"}, {"measurement": "GI50", "setting": "[6]", "value": 110, "unit": "nM"}, {"measurement": "half-life", "setting": "[7]", "value": 51.3, "unit": "min"}, {"measurement": "Activity", "setting": "[8]", "value": 15.02, "unit": "%"}, {"measurement": "Activity", "setting": "[9]", "value": 78.95, "unit": "%"}, {"measurement": "inhibition", "setting": "[10]", "value": "Dose-dependent effect"}, {"measurement": "Activity", "setting": "[11]", "value": "Non-Toxic"}, {"measurement": "Activity", "setting": "[12]", "value": 24.17, "unit": "%"}, {"measurement": "Activity", "setting": "[13]", "value": 31.56, "unit": "%"}, {"measurement": "GI50", "setting": "[14]", "value": 50, "unit": "nM"}, {"measurement": "IC50", "setting": "[15]", "value": 8, "unit": "nM"}, {"measurement": "inhibition", "setting": "[16]", "value": "Active"}, {"measurement": "inhibition", "setting": "[17]", "value": "Active"}, {"measurement": "Activity", "setting": "[18]", "value": 9.33, "unit": "%"}, {"measurement": "CLint scaled", "setting": "[19]", "value": 36.5, "unit": "mL/min/kg"}]}]}
